Screens deposited in PubChem by several laboratories.
A selection: hits, their analogues and other compounds. The true share with any hit is near 3.9%.
697 NFkB inh: inhibitors of PMA/ionomycin-induced NF-kB reporter, 697 cells, primary screen, B-cell NF-kB inhibitor project, cell-based, luminescence, uHTS | 697 B-cell NF-kB luciferase reporter, 16 h | inhibition, % at 4 µM | 330,000 compounds, 0.33% hits; in the data active means inhibition above about 35%
CHOP inh: inhibitors of CHOP promoter induction, primary screen, cell-based, unfolded protein response, luciferase reporter; 220,000 compounds, 3.8% hits; CHO-K1 CHOP-promoter luciferase, tunicamycin-induced, 15-18 h; inhibition, % at 10 µM;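 active means compounds that reduced the stress-induced luciferase reporter signal by more than about 70% of percent inhibition, limit read from the data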
XBP1 UPR activ: activators of adaptive XBP1 UPR arm, primary screen, cell-based, CHO-XBP1 luciferase reporter, luminescence, uHTS. IRE1-XBP1 UPR activation; percent of tunicamycin response, DMSO as zero. activation, % at 20 µM. 330,000 compounds, 0.33% hits. AID 463104, 2010;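 active means versus positive control, 20 µM dose yields 30% or more activation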
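Assay system: IRE1-XBP1 luciferase reporter CHO line. Input: 1000 cells/well. Buffer or medium: F12 with 10% serum. Doses: 20 µM, 1% DMSO. Times: overnight seeding at 37 °C, 6 h compound treatment at 37 °C. Technique: Steady-Glo luciferase glow luminescence, 10 min after reagent addition.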
Jurkat NFkB inh: inhibitors of induced NF-kB luciferase reporter, primary screen, TCR NF-kB activation inhibitor project, cell-based, luminescence, uHTS; Jurkat, PMA/ionomycin-induced NF-kB luciferase reporter; inhibition, % at 4 µM; 330,000 compounds, 0.53% hits; AID 435003, 2010; in the data active means inhibition above about 50%
CHOP UPR activ: activators of apoptotic CHOP UPR arm, primary screen, cell-based, CHO-CHOP luciferase reporter, luminescence, uHTS; UPR activation; percent of tunicamycin response over DMSO baseline; activation, % at 10 µM; 330,000 compounds, 0.34% hits;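 active means at 10 µM dose, activation of 40% or more, normalized to positive control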
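Material: CHO-CHOP cells, stable luciferase reporter of PERK-eIF2a-CHOP signalling; quantity: 500 reporter cells seeded per well; buffer or medium: F12 medium containing 10% fetal bovine serum; compound: one dose, 10 µM in 0.5% DMSO; incubation: 6 h compound treatment, 37 °C; measured by: Steady-Glo luciferase luminescence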
Gli-Sufu block: Gli-Sufu pathway antagonists, primary screen, luciferase luminescence, Sufu-KO-LIGHT cells, uHTS; 340,000 compounds, 0.74% hits; Sufu-KO-LIGHT fibroblasts, Gli luciferase reporter luminescence; inhibition, % at 5 µM;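 active means inhibition above about 55%, limit read from the data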
Large screens that a line does not name were inactive.

O=C(O)CC(Cc1ccc(Br)cc1)C(=O)Nc1ccccc1 (centres undefined)	none (no result: CHOP inh)
CC(C)(C)Nc1nc(SCc2ccccc2)nc(N2CCOCC2)n1	CHOP inh 74
C=CCn1c(COc2cccc(C)c2C)nnc1SCC(=O)N1CCN(c2ccccc2)CC1	CHOP inh 71
CN1CCC(=NNC(=O)CN(c2ccc([N+](=O)[O-])cc2)S(=O)(=O)c2ccccc2)CC1	none (no result: CHOP inh)
Nc1nonc1C(=O)NCCNCc1c(OCc2ccccc2F)ccc2ccccc12	CHOP inh 73
O=[N+]([O-])c1ccc(-c2ccc(/C=N/Nc3nc(N4CCCCC4)nc(N4CCCCC4)n3)o2)cc1	CHOP inh 95
O=C(CCc1nc(-c2ccccc2)no1)Nc1cc(C(F)(F)F)ccc1Cl	CHOP inh 93
Cc1cc(C)cc(OCC(=O)OCC(=O)c2cc(C)n(C3CC3)c2C)c1	none (no result: CHOP inh)
COCC(=O)Nc1nc2ccc(C)cc2s1	none
COc1ccc(N2C(=O)CC(Sc3ncn[nH]3)C2=O)c(OC)c1 (centres undefined)	CHOP inh 91
O=C(COC(=O)c1ccccc1Nc1cccc(C(F)(F)F)c1)NCc1ccco1	CHOP inh 79
O=C1c2ccccc2C2=Nc3ccccc3SC(c3ccc(Cl)cc3)C12 (centres undefined)	none
Cc1cc(N2CCC(C)CC2)nc2cccc(O)c12	CHOP inh 82
O=S(=O)(Nc1ccc(S(=O)(=O)Nc2ccccc2)cc1)c1ccccc1	none
Cc1ccccc1OCC(=O)N/N=C/c1ccc(N2CCOCC2)o1	none (no result: CHOP inh)
CCN(CC)c1ccc(/C=N/Nc2nc3ccccc3[nH]2)c(O)c1	CHOP inh 83
CCOc1cc(C)c(S(=O)(=O)Nc2ccc(F)cc2)cc1C	CHOP inh 81.4
CCOC(=O)Cn1c(C)c(Br)c(=O)c2cccc(C)c21	CHOP inh 92
COc1ccccc1CN1CC(C(=O)NCc2ccc(SC)cc2)CCC1=O (centres undefined)	none (no result: CHOP inh)
O=C(O)c1cccc(S(=O)(=O)N2CCN(c3ccccn3)CC2)c1	none (no result: CHOP inh)
O=C(Nc1ccc(S(=O)(=O)Nc2ccccc2)cc1)C1COc2ccccc2O1 (centres undefined)	CHOP inh 85
CC(C)N(Cc1ccccc1)C(=O)CN1C(=O)NC2(CCOc3ccccc32)C1=O (centres undefined)	none (no result: CHOP inh)
COc1ccc(CNCCC(c2ccc(F)cc2)c2ccc(OC(C)C)cc2)cc1OC (centres undefined)	CHOP inh 82
O=C(COc1ccc(Br)cc1Cl)NC(=O)NCc1ccccc1	CHOP inh 80.0
Cc1ccc(SCC(=O)NC2CCS(=O)(=O)C2)cc1C (centres undefined)	none (no result: CHOP inh)
CCOC(=O)N1CCN(S(=O)(=O)c2ccc(C)c(C)c2C)CC1	none
O=[N+]([O-])c1cc(CN2CCN(c3ccccc3)CC2)c(O)c2ncccc12	CHOP inh 77, Gli-Sufu block 80
Cc1ccc(-n2[nH]c(C)c(C=Nc3ccc(S(=O)(=O)Nc4nccs4)cc3)c2=O)cc1	none (no result: Gli-Sufu block)
COc1ccc(CC(=O)OCC(=O)Nc2ccc(Cl)cc2C)cc1	none (no result: CHOP inh)
CCc1cc2c(=O)c(-c3cnn(-c4ccccc4)c3)c(C)oc2cc1OCC(=O)Nc1ccc(F)c(F)c1	CHOP inh 86
CCC(C(=O)N1CCN(S(=O)(=O)c2ccc(F)cc2)CC1)c1ccccc1 (centres undefined)	none (no result: CHOP inh)
C/C(=C\c1ccccc1)C(=O)N1CCN(c2cccc(C(F)(F)F)c2)CC1	CHOP inh 82
Cc1nn(-c2ccccc2)c(N)c1C(c1ccc(C(C)C)cc1)c1c(C)nn(-c2ccccc2)c1N	CHOP inh 85
CC1Sc2ccc(S(=O)(=O)N(C)Cc3ccccc3)cc2NC1=O (centres undefined)	none (no result: CHOP inh)
FC(F)(F)c1cc(-c2ccccc2)nc(NCc2cccnc2)n1	CHOP inh 85.1
O=C(Nc1ccc(Oc2ccccc2)nc1)C1CCN(Cc2ccco2)CC1	none (no result: CHOP inh)
Clc1cccc(-c2ccc(CNCc3ccccn3)o2)c1	none (no result: CHOP inh)
COc1cc(/C=C2\SC(=O)N(Cc3ccc(Cl)cc3)C2=O)cc([N+](=O)[O-])c1O	CHOP inh 107 (no result: 697 NFkB inh, XBP1 UPR activ, Jurkat NFkB inh, CHOP UPR activ)
Nc1ccc(-c2nc3c(Cl)cc(N)cc3[nH]2)cc1	CHOP inh 88 (no result: Gli-Sufu block)
O=C(CN1CCN(c2ccccc2)CC1)Nc1ccc(OCc2ccccc2)cc1	CHOP inh 86
